# Compound activity from PubChem.
# Cneo AK release = causes C. neoformans cell lysis; AID 651654; adenylate kinase release luminescence, 4 h; normalised: neutral wells 0, clomiphene wells 100; lysis activity, % at 15 µM; 360,000 tested, 0.2% active;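 active = mean lysis activity across replicates of at least 80%, whatever share of replicates individually reach that level; inactive = mean lysis activity below 80%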
#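 Material – log-phase Cryptococcus neoformans yeast cells · Input – 5 × 10^6 yeast cells/mL · Medium – fresh YPD growth medium · Doses – single compound concentration per well · Timing – static 4 h at 37 °C with compound, 1 h detection · Detection – adenylate kinase release luminescence · Read-out – signal increase indicating cell lysis · Control set – Clomiphene as positive lysis control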
# Mot1-301 SUMO = SUMOylation pathway inhibition by Mot1-301 growth rescue. growth rescue, % at 18.8 µM. AID 2716. 320,000 tested, 1% active. S. cerevisiae Mot1-301 growth rescue, ATP luminescence, 38.5C; percent above DMSO median, 100 means doubled;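 active = every valid replicate shows activation above 250% relative to neutral control wells; inactive = the rest, any valid replicate at or below 250%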;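 also: OY570 slx delta 5 strain wells were the positive control but not used for scaling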
# CR mimetic SO = caloric restriction mimetics inhibiting age-related superoxide in yeast; S. cerevisiae aged cells, superoxide DHE fluorescence; hits give low values; superoxide response (% of plate mean), % at 10 µM; 330,000 tested, 0.18% active;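 active = superoxide response under a set limit, about three screen SD below normal, cut at about 65% in these data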;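 also: yeast aged for seven days with compound at 30 °C before DHE staining; 100% = average MFI of all compound-treated wells on the plate with controls excluded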
# PglD inh = blocks C. jejuni PglD acetyltransferase activity; purified PglD enzyme, DTNB colorimetric CoA detection; inhibition, % at 12.5 µM; 360,000 tested, 0.098% active; AID 602405; in the data active = inhibition above about 16%, passing the limit was not always enough
# Ecoli rRNA inh = inhibits bacterial ribosomal RNA function over humanized ribosomes; E. coli WT GFP vs humanized-ribosome RFP mutants, fluorescence, 24 h; hits give low values; DMSO median 0, no signal -100; GFP signal change (wild-type ribosome), % (concentration not given with the values); 350,000 tested, 1.6% active; AID 720706;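 active = significant combined selectivity score with lowered wild-type GFP, culture density cut under 30%, mutant RFP and density less affected; inactive = any of these conditions unmet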
# Yeast Mot1 SUMO = yeast SUMO pathway inhibition in dose response. shares compounds with Mot1-301 SUMO. S. cerevisiae Mot1-301 galactose growth, ATP luminescence, 24 h; -100 = growth of slx-deleted rescue strain. growth activity, percent, % at 42 µM. 2,300 tested, under 10 active. AID 493004;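 active = Signal drops as the depositor expects, and the fitted half-maximal dose is no more than ten times the top valid tested dose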;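 also: more negative values mean stronger growth rescue toward the control strain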
# * marks the source's active call; other numbers are inactive results; · = no result given; + = active, no number. An excerpt weighted towards active compounds, which were near 2.2% of everything screened.
SMILES,Cneo AK release,Mot1-301 SUMO,CR mimetic SO,PglD inh,Ecoli rRNA inh,Yeast Mot1 SUMO
CCOc1ccccc1NC(=O)c1cccc2ccccc12,-1,6,99,-6,-7,·
O=C(COC(=O)COc1ccccc1Cl)Nc1ccccc1OC(F)F,0,578*,110,8,·,1
COCC#Cc1cnc2c(c1)C(=O)N([C@@H](C)CO)C[C@H](C)[C@@H](CN(C)C(=O)c1ccc(F)cc1)O2,5,·,·,-3,2,·
Nc1nc(CSc2nnnn2-c2ccc(Cl)cc2)nc(N2CCOCC2)n1,·,376*,100,·,·,0
COCCN(Cc1cc2cc3c(cc2nc1Cl)OCO3)C(=O)Nc1ccc(OC)cc1,·,-12,128,·,17,·
CC(C)[C@H](C)NC(=O)N(C)C[C@@H]1OCc2ccccc2-c2c(n(C)c3ccccc23)C(=O)N([C@@H](C)CO)C[C@H]1C,-1,·,·,1,-1,·
CCCCNC(=O)N1CCC(CCC(=O)N(C)Cc2ccccc2)CC1,8,375*,109,4,-1,-1
Cc1ccc(CN2CCN(/N=C/c3cc(Br)cc(Br)c3O)CC2)cc1,·,326,105,·,·,·
Cc1cc(C(F)(F)F)c(C#N)c(=O)[nH]1,8,+,84,5,·,0
COC(=O)c1ccc(CN2CCN(C3CCCCC3)C(CCO)C2)cc1 (stereo not given),·,403*,106,·,16,-1
O=C(O)c1ccccc1Nc1ccccc1,0,-4,90,0,·,·
COc1cc([N+](=O)[O-])cc(/C=N/NC(=O)c2cc(C)nc3ccccc23)c1O,·,758*,101,·,1,1
NS(=O)(=O)c1ccc(NC(=O)CSc2nnc(NC3CC3)s2)cc1,1,·,·,-1,6,·
CCc1cccc(C)c1NC(=O)CSc1nnc(-c2cc3cc(Br)ccc3o2)n1CC,-2,+,108,·,·,0
C=CCSc1cc(C)nc2c(-c3ccc(Cl)cc3)c(C)nn12,-2,-4,113,-1,-51,·
Cc1ccc(C(=O)O)cc1N=Cc1cc(Br)cc(Br)c1O,·,858*,77,·,·,0
CO[C@@H](CN(C)S(=O)(=O)c1ccc(C)cc1)[C@H](C)CN(Cc1ccccc1Cl)[C@H](C)CO,13,·,·,1,3,·
COc1cccc(-c2cnc3c(c2)C(=O)N([C@H](C)CO)C[C@H](C)[C@H](CN(C)S(=O)(=O)c2cccs2)O3)c1,4,·,·,-5,1,·
C[C@@H]1CN([C@H](C)CO)C(=O)c2cc(C#Cc3cccc(F)c3)cnc2O[C@H]1CN(C)C(=O)c1ccccc1F,3,·,·,4,-1,·
O=C(NC(=S)Nc1ccccc1N1CCCC1)c1ccc([N+](=O)[O-])cc1,·,407*,103,·,·,0
Cc1c(C(=O)OCC(=O)Nc2ccc(S(N)(=O)=O)cc2)oc2c1ccc1ccccc12,·,500*,99,·,8,-1
CCCNC(=O)c1cc2c(c(-c3cccc(-c4cccc(OC)c4)c3)n1)[C@@H](CCO)N([S@](=O)C(C)(C)C)C2,-6,·,·,-4,-6,·
Cc1ccc2c(C)c(C(=O)N(C)C(C)c3ccncn3)oc2c1C (stereo not given),-2,359*,92,2,-6,0
COc1ccc(NS(=O)(=O)c2ccc(OCC(=O)N3CCOCC3)cc2)cc1Cl,0,+,89,5,-3,1
CC(OC(=O)c1cc(S(=O)(=O)N2CCOCC2)ccc1F)C(=O)NCc1ccc2c(c1)OCO2 (stereo not given),0,374*,99,2,0,0
SMILES,Cneo AK release,Mot1-301 SUMO,CR mimetic SO,PglD inh,Ecoli rRNA inh,Yeast Mot1 SUMO
O=C(COC(=O)CSc1ccc([N+](=O)[O-])cc1)NC1CCCCCCC1,5,461*,99,-4,-2,0
Cc1cc(C)nc(SCC2COc3ccccc3O2)n1 (stereo not given),0,393*,97,-7,·,1
CC1CCCN(C(=O)Cc2ccc(F)cc2)C1 (stereo not given),2,408*,105,4,·,0
CC(=O)NNC(=O)CCn1c2c(c3ccccc31)CCCC2,0,3,92,-2,16,·
COc1ccccc1/C=C/C(=O)c1c2c(c(C)[nH]c1=O)CCCC2,6,-13,99,-1,9,0
O=C(Nc1nc(-c2ccccn2)cs1)c1ccc2c(c1)OCCO2,0,369*,91,0,-7,0
Cc1ccccc1CS(=O)(=O)c1nnc([C@H](CC(C)C)NC(=O)OC(C)(C)C)o1,1,376,110,-4,6,·
CCOc1ccccc1CN1CCNC(=O)C1CC(=O)NCCN1CCOC1=O (stereo not given),1,501*,96,4,21,1
O=C(Nc1ccc(C(=O)O)cc1)Nc1cccc([N+](=O)[O-])c1,·,-1,88,·,11,·
COCCNC(=S)Nc1ccc(Cl)c(Cl)c1,·,1,77,·,5,·
C[C@@]12C(=O)Nc3cc(F)ccc3C(=O)N1[C@H]1c3ccccc3OC[C@@H]1[C@@H]2c1ccccc1,-5,+,103,-1,·,0
C[C@@H]1CN([C@H](C)CO)C(=O)c2cc(/C=C/c3ccccc3)cnc2O[C@@H]1CN(C)C(=O)c1ccccc1,-1,·,·,0,3,·
O=C(NCc1ccco1)c1csc(Nc2ccccc2Cl)n1,0,172,107,0,·,·
Cn1c(=O)nc2n(Cc3ccccc3)c3ccccc3cc-2c1=O,·,417*,108,·,14,-1
Cc1ccc(S(=O)(=O)Nc2ccc3c(c2)C(=O)N([C@@H](C)CO)C[C@H](C)[C@H](CN(C)C)OCCCC[C@@H](C)O3)cc1,·,·,·,·,2,·
CCOc1ccc(Br)cc1S(=O)(=O)N1CCC(C(N)=O)CC1,5,438*,101,-4,-2,0
CCN(C(=O)COC(=O)c1c(-c2ccccc2)noc1C)c1c(N)n(Cc2ccccc2)c(=O)[nH]c1=O,3,413*,99,-3,11,0
C/C(=N/Nc1ccc(F)cc1)c1ccc(Cl)s1,·,384*,95,·,11,0
CC(=O)Nc1ccc2c(c1)CC(=O)N(C)C[C@H](C)[C@@H](CN(C)C(=O)NC(C)C)O2,·,·,·,·,1,·
O=S(=O)(Cc1ccc(Cl)cc1)N1CCN(Cc2ccccc2)CC1,·,26,96,·,10,·
